According to ChEMBL document CHEMBL2396539, “Asymmetric synthesis of the four diastereoisomers of a novel non-steroidal farnesoid X receptor (FXR) agonist: role of the chirality on the biological activity” (Bioorg Med Chem, 2013):

Columns and labels:
[1] = biological target: T1, Bile acid receptor (Homo sapiens) (UniProt Q96RI1); assay: Agonist activity at GST-tagged human FXR LBD assessed as recruitment of biotinylated SRC-1 peptide after 30 mins by AlphaScreen assay relative to CDCA
T1 sequence (whole entry): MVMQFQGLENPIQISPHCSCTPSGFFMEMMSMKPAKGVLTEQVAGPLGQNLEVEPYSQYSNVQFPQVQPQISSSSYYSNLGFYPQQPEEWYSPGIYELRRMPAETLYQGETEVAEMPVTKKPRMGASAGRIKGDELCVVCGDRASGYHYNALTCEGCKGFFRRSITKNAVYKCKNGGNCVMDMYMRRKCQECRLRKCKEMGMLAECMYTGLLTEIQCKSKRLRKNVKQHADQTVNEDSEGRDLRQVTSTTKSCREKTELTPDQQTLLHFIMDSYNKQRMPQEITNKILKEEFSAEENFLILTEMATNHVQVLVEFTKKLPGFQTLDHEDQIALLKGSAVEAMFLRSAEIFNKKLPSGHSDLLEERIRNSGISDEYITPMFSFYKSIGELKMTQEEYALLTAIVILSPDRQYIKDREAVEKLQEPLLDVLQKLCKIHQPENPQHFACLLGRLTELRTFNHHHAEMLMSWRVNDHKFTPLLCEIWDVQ

Bile acid receptor = biological target: T2, Bile acid receptor (Homo sapiens, UniProt Q96RI1); assay: Agonist activity at GST-tagged human FXR LBD assessed as recruitment of biotinylated SRC-1 peptide after 30 mins by AlphaScreen assay
T2 sequence (Q96RI1 whole entry): T1 sequence (whole entry)
Outline: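 Human FXR ligand-binding domain fused to GST was incubated with the ligand at increasing concentrations together with biotinylated SRC-1 peptide. Ligand-dependent recruitment of the coactivator peptide was read out by AlphaScreen. Where tested, compounds were single diastereoisomers or a mixture of syn- and anti-couples.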

| Structure (SMILES) | Efficacy [1] [%] | EC50 (Bile acid receptor) [µM] |
| --- | --- | --- |
| Cc1ccccc1-n1nc(C)c2c1NC(=O)[C@H](C)S[C@@H]2c1ccc(Oc2ccccc2)cc1 (racemic) [listing 1 of 2 here] | 150 |  |
| Cc1ccccc1-n1ncc2c1NC(=O)[C@H](C)S[C@@H]2c1ccc(Oc2ccccc2)cc1 (racemic) |  | > 150 |
| CCc1nn(-c2ccccc2C)c2c1[C@@H](c1ccc(Oc3ccccc3)cc1)S[C@@H](C)C(=O)N2 (racemic) | 140 | 2 |
| CCC1SC(c2ccc(Oc3ccccc3)cc2)c2c(C)nn(-c3ccccc3C)c2NC1=O (mixture of isomers) | 35 | 3 |
| Cc1ccccc1-n1nc(C)c2c1NC(=O)CS[C@H]2c1ccc(Oc2ccccc2)cc1 (racemic) | 8 | 14 |
| Cc1ccccc1-n1nc(C)c2c1NC(=O)[C@H](C)S[C@@H]2c1ccc(Oc2ccccc2)cc1 [listing 1 of 2 here] | 130 |  |
| Cc1ccccc1-n1nc(C)c2c1NC(=O)[C@H](C)S[C@@H]2c1ccc(Oc2ccccc2)cc1 (racemic) [listing 2 of 2 here] |  | 3 |
| Cc1ccccc1-n1nc(C)c2c1NC(=O)[C@@H](C)S[C@@H]2c1ccc(Oc2ccccc2)cc1 |  | > 150 |
| Cc1ccccc1-n1nc(C)c2c1NC(=O)[C@H](C)S[C@@H]2c1ccc(Oc2ccccc2)cc1 [listing 2 of 2 here] |  | 1.4 |
| Cc1ccccc1-n1nc(C)c2c1NC(=O)[C@H](C)S[C@H]2c1ccc(Oc2ccccc2)cc1 |  | > 150 |
| Cc1ccccc1-n1nc(C)c2c1NC(=O)[C@@H](C)S[C@H]2c1ccc(Oc2ccccc2)cc1 |  | > 150 |
| CCC[C@@H]1S[C@H](c2ccc(Oc3ccccc3)cc2)c2c(C)nn(-c3ccccc3C)c2NC1=O (racemic) |  | > 150 |
